Data from ChEMBL document CHEMBL1208780, “Tetrahydropyridine derivatives with inhibitory activity on the production of proinflammatory cytokines: part 3” (Bioorg Med Chem Lett, 2010).
Active and inactive are the calls of the source. No cut-off for these calls is given here.

Legend:
Rattus norvegicus [1] = assay: Antiarthritic activity in po dosed heat-killed mycobacterium tuberculosis-induced rat arthritis model assessed as decrease in paw volume administered QD for 20 days measured on day 21 by plethysmometry; format: functional; settings: read-out: ID50 (the source's name)
Blood [2] = assay: Antiinflammatory activity in human whole blood assessed as inhibition of LPS-induced IL-6 production after 6 hrs by immunoassay; format: functional, tissue-based
How it was run: (§1)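 Values are the mean and SD of three to four determinations. IC50 came from a least-squares linear regression of % inhibition against log concentration, with 95% confidence intervals by Fieller's theorem.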

[3] = target: Mitogen-activated protein kinase 11 (Homo sapiens, UniProt Q15759); assay: Inhibition of p38beta
Mitogen-activated protein kinase 11, sequence (Q15759 whole entry): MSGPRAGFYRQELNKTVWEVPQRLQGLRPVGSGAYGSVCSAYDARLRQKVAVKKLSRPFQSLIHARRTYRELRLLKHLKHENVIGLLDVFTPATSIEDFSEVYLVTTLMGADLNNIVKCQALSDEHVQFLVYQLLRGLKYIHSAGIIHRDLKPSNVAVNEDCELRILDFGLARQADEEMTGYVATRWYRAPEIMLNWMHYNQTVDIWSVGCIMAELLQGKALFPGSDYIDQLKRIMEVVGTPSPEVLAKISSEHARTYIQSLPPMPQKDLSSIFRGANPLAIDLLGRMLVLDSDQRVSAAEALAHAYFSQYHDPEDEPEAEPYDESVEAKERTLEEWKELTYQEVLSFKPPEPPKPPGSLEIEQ
How it was run: (§2)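 Kinase inhibition IC50 was the mean and SD of three to four determinations. It was derived by least-squares linear regression of % inhibition against log concentration, with 95% confidence intervals by Fieller's theorem.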

Mus musculus [4] = assay: Antiinflammatory activity in po dosed mouse assessed as inhibition of LPS-induced IL-6 production; format: functional; settings: read-out: ID50 (the source's name)
How it was run: (§3)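 Groups of five mice were used. ID50 came from a least-squares linear regression of % inhibition against log dose, with 95% confidence intervals by Fieller's theorem.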

Mus musculus [5] = assay: Antiinflammatory activity in po dosed mouse assessed as inhibition of LPS-induced TNFalpha production administered 30 mins before LPS challenge measured after 1 hr by ELISA; format: functional; settings: read-out: ID50 (the source's name); how it was run: as §3
Mus musculus [6] = organism: Mus musculus; assay: Antiarthritic activity in DBA/1 mouse assessed as inhibition of collagen-induced arthritis; format: functional; settings: read-out: ID50 (the source's name); how it was run: as §3
[7] = target: T1, Mitogen-activated protein kinase 12 (Homo sapiens, UniProt P53778); assay: Inhibition of p38-gamma; how it was run: as §2
T1 sequence (P53778 whole entry): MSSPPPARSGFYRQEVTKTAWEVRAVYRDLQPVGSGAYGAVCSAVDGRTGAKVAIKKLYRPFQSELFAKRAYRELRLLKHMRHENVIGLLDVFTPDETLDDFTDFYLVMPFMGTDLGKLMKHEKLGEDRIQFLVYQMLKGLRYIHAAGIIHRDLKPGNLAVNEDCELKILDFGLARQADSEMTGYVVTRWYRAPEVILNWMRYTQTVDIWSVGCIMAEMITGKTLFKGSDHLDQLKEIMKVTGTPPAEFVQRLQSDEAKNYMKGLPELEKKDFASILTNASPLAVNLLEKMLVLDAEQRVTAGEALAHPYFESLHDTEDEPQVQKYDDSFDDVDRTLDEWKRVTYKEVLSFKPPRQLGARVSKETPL

Mus musculus [8] = assay: Antiinflammatory activity in po dosed mouse assessed as inhibition of LPS-induced IL1-beta production administered 2 hrs after LPS challenge; format: functional; settings: read-out: ID50 (the source's name); how it was run: as §3
[9] = target: Mitogen-activated protein kinase 14 (Homo sapiens, UniProt Q16539); assay: Inhibition of p38alpha; how it was run: as §2
Mitogen-activated protein kinase 14, sequence (Q16539 whole entry): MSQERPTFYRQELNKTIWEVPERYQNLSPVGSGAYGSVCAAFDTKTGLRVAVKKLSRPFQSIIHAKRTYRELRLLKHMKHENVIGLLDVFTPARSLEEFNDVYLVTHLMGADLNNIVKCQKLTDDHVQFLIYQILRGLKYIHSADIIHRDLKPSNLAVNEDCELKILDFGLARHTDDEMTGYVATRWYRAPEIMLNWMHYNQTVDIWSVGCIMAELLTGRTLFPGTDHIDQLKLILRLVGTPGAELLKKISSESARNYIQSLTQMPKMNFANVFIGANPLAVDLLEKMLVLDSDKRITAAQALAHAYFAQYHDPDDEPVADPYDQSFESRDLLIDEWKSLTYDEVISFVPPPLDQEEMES

Mus musculus [10] = organism: Mus musculus; assay: Antiarthritic activity in DBA/1 mouse assessed as inhibition of anti-collagen antibody-induced arthritis after 3 weeks; format: functional; settings: DBA/1, 504 h, read-out: ID50 (the source's name); how it was run: as §3
Blood [11] = assay: Antiinflammatory activity in human whole blood assessed as inhibition of LPS-induced TNFalpha production after 6 hrs by immunoassay; format: functional, tissue-based; how it was run: as §1
Blood [12] = assay: Antiinflammatory activity in human whole blood assessed as inhibition of LPS-induced IL-8 production after 6 hrs by immunoassay; format: functional, tissue-based; how it was run: as §1
[13] = target: T2, Mitogen-activated protein kinase 13 (Homo sapiens, UniProt O15264); assay: Inhibition of p38delta; how it was run: as §2
T2 sequence (O15264 whole entry): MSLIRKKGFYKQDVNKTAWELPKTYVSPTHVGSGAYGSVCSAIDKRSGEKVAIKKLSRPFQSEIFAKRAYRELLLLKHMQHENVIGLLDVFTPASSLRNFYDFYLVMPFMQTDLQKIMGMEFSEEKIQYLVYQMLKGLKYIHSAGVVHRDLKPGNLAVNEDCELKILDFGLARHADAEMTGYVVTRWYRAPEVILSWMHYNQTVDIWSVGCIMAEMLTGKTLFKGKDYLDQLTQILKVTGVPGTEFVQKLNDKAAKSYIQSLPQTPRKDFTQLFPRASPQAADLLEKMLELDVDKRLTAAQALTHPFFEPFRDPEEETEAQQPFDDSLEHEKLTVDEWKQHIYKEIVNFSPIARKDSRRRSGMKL

[14] = target: T3, Mitogen-activated protein kinase 13 (Homo sapiens) (UniProt O15264); assay: Inhibition of p38delta at 10 uM
T3 sequence (whole entry): T2 sequence (O15264 whole entry)

Rattus norvegicus [15] = assay: Antiarthritic activity in po dosed heat-killed mycobacterium tuberculosis-induced rat arthritis model assessed as decrease in paw volume administered BID for 7 days measured 24 hrs post last dose by plethysmometry; format: functional; settings: read-out: ID50 (the source's name)
How it was run: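 Adjuvant arthritis was established by day 18, and rats with injected-foot volume ≥2.75 mL were grouped to equal means. Test agents in 0.5% CMC were given orally at 5 mL/kg twice daily on days 18–24. Feet were measured by plethysmometer on days 18, 20, 23 and 25. The swelled-foot ratio (day 25/day 18, corrected by normal animals) gave % inhibition versus controls. n=5.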

[16] = target: T4, Mitogen-activated protein kinase 12 (Homo sapiens) (UniProt P53778); assay: Inhibition of p38-gamma at 10 uM
T4 sequence (whole entry): T1 sequence (P53778 whole entry)

Rattus norvegicus [17] = assay: Analgesic activity in po dosed heat-killed mycobacterium tuberculosis-induced rat arthritis model assessed as decrease in squeaking behavior after 72 hrs […]; format: functional; settings: read-out: ID50 (the source's name)
Blood [18] = assay: Antiinflammatory activity in human whole blood assessed as inhibition of LPS-induced IL1-beta production after 6 hrs by immunoassay; format: functional, tissue-based; how it was run: as §1
Blood [19] = assay: Antiinflammatory activity in human whole blood assessed as inhibition of LPS-induced TNFalpha production at 1 uM after 6 hrs by immunoassay; format: functional

Compound: Fc1ccc(-c2[nH]cc(C3=C[C@@H]4CCCN4CC3)c2-c2ccncc2)cc1
- ED50 (Rattus norvegicus [1]): 3.1 mg/kg
- IC50 (Blood [2]): 880 nM
- IC50 [3]: 572 nM
- ED50 (Mus musculus [4]): 0.11 mg/kg
- ED50 (Mus musculus [5]): 0.93 mg/kg
- ED50 (Mus musculus [6]): 2.38 mg/kg
- IC50 [7]: > 10000 nM
- ED50 (Mus musculus [8]): 8.63 mg/kg
- IC50 [9]: 34 nM
- ED50 (Mus musculus [10]): 2.22 mg/kg
- IC50 (Blood [11]): 26 nM
- IC50 (Blood [12]): 16 nM
- IC50 [13]: > 10000 nM
- inhibition [14]: inactive
- ED50 (Rattus norvegicus [15]): 4.9 mg/kg
- inhibition [16]: inactive
- ED50 (Rattus norvegicus [17]): 2.9 mg/kg
- IC50 (Blood [18]): 20 nM

Compound: Fc1ccc(-c2[nH]cc(C3=CC4CCCN4CC3)c2-c2ccncc2)cc1 (stereo not drawn)
- ED50 (Mus musculus [5]): 1.09 mg/kg
- IC50 (Blood [11]): 42 nM

Compound: Fc1ccc(-c2[nH]cc(C3=CCN4CCCCC4C3)c2-c2ccncc2)cc1 (stereo not drawn)
- ED50 (Mus musculus [5]): 3.55 mg/kg
- IC50 (Blood [11]): 810 nM

Compound: Fc1ccc(-c2[nH]cc(C3=CC4CCCCN4CC3)c2-c2ccncc2)cc1 (stereo not drawn)
- ED50 (Mus musculus [5]): 2.27 mg/kg
- IC50 (Blood [11]): 310 nM

Compound: Fc1ccc(-c2[nH]cc(C3=C[C@H]4CCCN4CC3)c2-c2ccncc2)cc1
- inhibition at 1 µM (Blood [19]): 49%
- ED50 (Mus musculus [5]): 6.59 mg/kg

Compound: Fc1ccc(-c2[nH]cc(C3=CCN4CCCC4C3)c2-c2ccncc2)cc1 (stereo not drawn)
- ED50 (Mus musculus [5]): 2.85 mg/kg
- IC50 (Blood [11]): 600 nM
